# MT1-MMP act inh – MT1-MMP (human) activation inhibition. P50281. HT1080 RFP-PRO-GFP cells, GFP/RFP ratio fluorescence, overnight; percent of plate control window, DMSO zero. GFP/RFP ratio change, % at 20 µM. 360,000 compounds, 0.061% hits;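 active = GFP/RFP ratio change of at least 30% with cell ATP level not reduced by more than half and red fluorescence within 50% of control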
#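 system = RFP-PRO-GFP reporter HT1080 cells | dosing = 20 µM single dose, 1% DMSO | timing = overnight cell settling, then overnight compound exposure, 37 °C, 5% CO2 | read-out basis = GFP/RFP fluorescence ratio | controls = DMSO and RFP-L50D-GFP cell wells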
# DAGLB inhibitor – blocks human DAGLB lipase activity; HEK293T DAGLB membrane lysate, EnzChek fluorogenic substrate; inhibition, % at 5.17 µM; 340,000 compounds, 0.059% hits; in the data active = inhibition above about 34%;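 also: 0% = enzyme with vehicle and 100% = wells lacking enzyme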
# CendR NRP1 mod – alters CendR peptide binding to human NRP-1; 360,000 compounds, 0.85% hits; O14786; FAM-RPARPAR peptide binding to NRP-1, fluorescence polarization; AID 602438; inhibition, % at 25 µM;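 active = inhibition or corrected inhibition above about 18%, plus a signal ratio from 0.5 to 1.5, limit read from the data, passing the limit was not always enough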
# Fh CTSL1 inh – blocks F. hepatica cathepsin L1 in PFM18AAP counter-screen; recombinant F. hepatica cathepsin L1, Z-Leu-Arg-MCA fluorescence; inhibition, % at 5.96 µM; 300,000 compounds, 0.49% hits; AID 1906;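 active = inhibition above the mean of all tested compounds plus 3 SD, set per screening campaign, cut at about 17% in these data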;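 also: 0% = plate median of test compound wells and 100% = 1 µM Z-Phe-Ala-diazomethylketone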
# UCH37 DUB inh – human UCH37 deubiquitinating enzyme inhibition. purified proteasome/UCH37, Ub-AMC cleavage fluorescence. Q9Y5K5. 330,000 compounds, 0.33% hits. AID 588478. inhibition, % (concentration not given with the values);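 active = mean inhibition over replicate wells above about 20%, limit read from the data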;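 also: 0% = compound-free wells with enzyme and 100% = wells lacking proteasome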
#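 Schedule: 30 min plus 25 min, room temperature / Material: human UCH37 within purified proteasomes / Technique: AMC fluorescence intensity at 355/460 nm / Buffer or medium: pH 7.4 Tris-HCl (50 mM) with ovalbumin, ATP-MgCl2, DTT / Controls: wells without proteasome as full block, compound-free enzyme plus substrate as uninhibited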
# Active calls of the source: *; i = inactive; nt = no result given. This is a sample that favours compounds with a hit; in the whole collection about 1.5% have one here.
SMILES,MT1-MMP act inh,DAGLB inhibitor,CendR NRP1 mod,Fh CTSL1 inh,UCH37 DUB inh
Cn1c(SCC(=O)CC(=O)Nc2ccccc2)nnc1-c1ccc(O)cc1,2.6,5.2,-7.9,26.5*,0.3
Cc1c(NC(=O)c2cnn3c(C(F)(F)F)cc(-c4ccco4)nc23)c(=O)n(-c2ccccc2)n1C,2.5,-2.9,23.3*,2.1,9.3
CC(=NNC(=O)C(O)c1ccccc1)c1ccc(Cl)s1 (stereo not drawn),nt,nt,nt,nt,3.5
COc1ccc(-c2cc(CNC(=O)CCl)on2)cc1,3.4,1.9,22.7,22.2*,1.7
CC1CC(C)CN(S(=O)(=O)c2ccc(NC(=S)NC(=O)c3ccccc3)cc2)C1 (stereo not drawn),3.9,-2.4,-7.8,18.9*,3.2
CC(=O)N1CCN(c2ccc([N+](=O)[O-])cc2)CC1,3.6,8.8,1.0,0.7,11.8
O=C(COc1ccc(C=NNC(=O)c2ccc(O)cc2)cc1)Nc1ccc([N+](=O)[O-])cc1,nt,nt,nt,nt,3.4
COc1cccc(CNC(=O)Cn2c(=O)oc3ccccc32)c1OC,2.1,-1.1,-6.6,0.3,7.4
CC1CCCC(NC(=O)NC(=O)CCl)C1C (stereo not drawn),0.1,3.6,7.1,24.4*,1.8
N/C(=N\OS(=O)(=O)c1ccc(Cl)cc1)c1cccnc1,3.6,-2.1,-4.7,-3.3,2.1
CNc1oc(Cc2ccccc2)nc1S(=O)(=O)c1ccccc1,-6.0,2.0,0.5,22.5*,2.3
Nc1nc(-c2ccc(Br)s2)c(Br)s1,3.8,-2.4,29.7*,-0.7,1.8
Cc1ccc(S(=O)(=O)N(C)c2ccc(C(=O)NCCc3ccccc3)cc2)cc1,-10.4,-1.4,0.7,0.9,-2.8
Cc1cccc(OCC(=O)Nc2ccc(NC(=O)c3ccccc3)cc2)c1,3.4,0.8,2.2,-1.0,-1.3
CSc1ccccc1C(=O)N1CCC(CCC(=O)NCc2ccc(F)cc2)CC1,4.4,-2.5,30.6*,-3.4,1.0
O=C(CCC(=O)NN=Cc1ccccc1O)NCc1ccccc1,nt,nt,nt,nt,-36.8
COC(=O)[C@@]1(Cc2ccc(OC)cc2)[C@H]2c3cc(C(=O)N4CCCC4)n(CCN4CCOCC4)c3C[C@H]2CN1C(=O)c1ccccc1,4.6,nt,22.9*,nt,nt
CCN(CC)CCCNC(=O)C1c2ccccc2C(=O)N1Cc1ccc(C)cc1 (stereo not drawn),-2.7,-0.3,18.8*,1.3,2.9
O=C(CCl)Nc1ccccc1Sc1ccc(Cl)cc1,-6.5,-2.0,-2.0,20.8*,3.6
CCc1cc(C(=O)O)c(NC(=O)/C=C/c2ccc(OC)cc2)s1,3.4,8.8,7.7,4.6,18.6
COc1ccc(C(=O)NC(=O)Nc2ncccc2C)cc1,-1.2,-0.1,31.2*,-3.1,1.8
O=C(CN1CCN(S(=O)(=O)c2ccc(F)cc2)CC1)Nc1ccccc1C(=O)NC1CC1,-0.2,1.1,25.9*,nt,1.6
O=C(COc1ccc(Cl)cc1Br)N1CCN(c2ccccc2)CC1,-2.8,-10.9,33.9*,7.8,1.5
S=C(N/N=C/c1ccc(Cl)cc1)N1CCOCC1,3.8,-1.6,2.7,19.5*,nt
CSc1ccc(C=NNC(=O)c2cccs2)cc1,nt,nt,nt,nt,-11.4
SMILES,MT1-MMP act inh,DAGLB inhibitor,CendR NRP1 mod,Fh CTSL1 inh,UCH37 DUB inh
CC(C)C(NC(=O)c1ccccc1)C(=O)NN=Cc1ccco1 (stereo not drawn),nt,nt,nt,nt,2.7
N#C/C(=C/c1ccc(N2CCOCC2)o1)C(=O)Nc1ccccc1,-127.7,-39.9,134.4,nt,19.3
Cc1ccc(N(CC(=O)NN=Cc2ccc(OC3CSC3)cc2)S(=O)(=O)c2ccccc2)cc1,nt,nt,nt,nt,1.6
CC(/C=C/C=C/c1ccccc1)=NNC(=O)c1cccnc1,nt,nt,nt,nt,24.3*
COc1ccc(OC)c(Nc2nc3nonc3nc2N2CCCCC2)c1,-27.0,0.3,49.1*,1.6,0.5
CCCCc1ccc(C(C)=NNc2cc(N3CCOCC3)nc(C)n2)cc1,nt,nt,nt,nt,0.0
CCOC(=O)[C@H]1[C@H]2COc3ccccc3[C@@H]2N2C(=O)c3cc(Cl)ccc3NC(=O)[C@@]12C,1.0,0.2,23.3*,2.0,2.4
CC(Sc1nnc(-c2ccc(C(C)(C)C)cc2)n1C)C(N)=O (stereo not drawn),2.5,1.5,23.7*,0.1,-2.3
Cc1cc(C)cc(N(C(=O)CNC(=O)c2ccco2)C(C(=O)NC2CCCCC2)c2cccnc2)c1 (stereo not drawn),-2.5,-0.6,5.9,0.1,-0.7
COc1c2ccc(C(=O)NCc3cc(C(F)(F)F)cc(C(F)(F)F)c3)cc2nn1C,4.1,-6.5,27.5*,3.6,-15.0
CC(=O)Nc1cccc(OCC(=O)Nc2ccccc2)c1,1.4,-2.9,-5.7,-2.3,4.3
COc1cc(C=NNC(=O)c2cccc3ccccc23)cc(OC)c1O,nt,nt,nt,nt,1.8
O=C(CNC(=O)c1ccco1)OC(C(=O)c1ccccc1)c1ccccc1 (stereo not drawn),-1.1,1.1,0.8,18.6*,3.0
Cc1ccc(S(=O)(=O)N(C)c2ccc(OCC(=O)Nc3nc4c(ccc5ccccc54)s3)cc2)cc1,-0.2,-2.7,-12.2,4.9,-0.1
Cc1cc2c(cc1C)C(=NNC(=O)c1ccccn1)CCC2,nt,nt,nt,nt,1.5
O=C1c2cccnc2-c2ncccc21,-1.3,-0.8,15.8,-1.3,2.0
O=C(COC(=O)c1ccc(=O)n(Cc2ccccc2)n1)Nc1ccc2c(c1)OCCO2,0.0,0.1,-0.6,19.2*,4.0
COc1ccc(C=NNc2nnc(Cc3ccc(OC)c(OC)c3)c(=O)[nH]2)cc1,nt,nt,nt,nt,2.7
Nc1nonc1-n1nnc(C(=O)NN=Cc2ccc(F)cc2)c1-c1cccs1,nt,nt,nt,nt,-2.0
c1ccc2c3n(nc2c1)CCCO3,5.0,-1.4,32.5*,nt,2.1
CCc1cc2c(SCC(=O)O)ncnc2s1,-5.1,1.2,4.5,-2.1,1.5
Cc1ccc(C=NOC(=O)c2nn(C)cc2Cl)cc1,nt,nt,nt,nt,3.8
CCn1c(=O)c(C(=O)NCc2ccccc2)c(O)c2ccccc21,0.4,-15.4,-6.1,-2.8,4.7
O=C(NN=C/C=C/c1cccc([N+](=O)[O-])c1)C(O)c1ccccc1 (stereo not drawn),nt,nt,nt,nt,2.0
N#Cc1ccccc1OCC(=O)OCC(=O)N1CCCC1,0.7,0.2,19.1*,nt,0.6
SMILES,MT1-MMP act inh,DAGLB inhibitor,CendR NRP1 mod,Fh CTSL1 inh,UCH37 DUB inh
O=C(NCCC1=CCCCC1)c1cc(COc2c(F)cccc2F)on1,-0.5,-14.8,11.0,-3.8,-1.7
O=C(CN1C(=O)NC2(CCCC2)C1=O)Nc1ccc(OC(F)(F)F)cc1,7.1,1.6,1.0,-1.8,-0.5
CCCNC(=O)[C@H]1N2C(=O)c3c(ccc(OC)c3OC)C2SC1(C)C (stereo partly drawn),-1.9,0.1,28.3*,0.2,-8.7
COCCn1c(-c2cccs2)csc1=Nc1cccnc1,-3.9,2.6,3.9,19.4*,2.1
CC(=O)n1c2ccccc2c2c1c1ccccc1n2C,-21.9,-0.3,38.5*,1.4,-208.0
CNc1oc(C)nc1S(=O)(=O)c1ccc(C)cc1,10.2,-2.4,10.0,-0.7,1.8
O=C(CNc1cccc(C(F)(F)F)c1)NN=Cc1cn(-c2ccccc2)nc1-c1ccccc1,nt,nt,nt,nt,-0.7
Cn1c(=O)c(=O)n(C)c2cc(S(=O)(=O)N3CCOCC3)ccc21,4.3,2.0,-3.1,-1.5,1.7

# Screens deposited in PubChem BioAssay by several laboratories.
